From ChEMBL document CHEMBL5678802, “Small-molecule p21-activated kinase inhibitor PF-3758309 is a potent inhibitor of oncogenic signaling and tumor growth” (Proc Natl Acad Sci U S A, 2010) come the findings set out here.

The test system of one data set is T84. Nature of the data set: Antiproliferative activity against human T84 cells assessed as inhibition of cell proliferation incubated for 3 days by CellTiter-Glo Luminescent Cell Viability Assay. Type of data set: functional, cell-based. To be noted: T84, 72 h. In outline: (§1)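 Cells of each line were plated in 384-well plates on day 1 and exposed to compound from day 2 for 3 days. On day 5 all medium was aspirated. Viable cell number was read by CellTiter-Glo luminescence, which quantifies cellular ATP.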
Background: In ATP-based viability assays light output follows the ATP content of the culture.

The target in data set [1] is T1, Tyrosine-protein kinase Yes (Homo sapiens, UniProt P07947). Nature of the data set: Inhibition of human YES1 in presence of ATP by cellular assay.
T1 sequence (P07947 whole entry): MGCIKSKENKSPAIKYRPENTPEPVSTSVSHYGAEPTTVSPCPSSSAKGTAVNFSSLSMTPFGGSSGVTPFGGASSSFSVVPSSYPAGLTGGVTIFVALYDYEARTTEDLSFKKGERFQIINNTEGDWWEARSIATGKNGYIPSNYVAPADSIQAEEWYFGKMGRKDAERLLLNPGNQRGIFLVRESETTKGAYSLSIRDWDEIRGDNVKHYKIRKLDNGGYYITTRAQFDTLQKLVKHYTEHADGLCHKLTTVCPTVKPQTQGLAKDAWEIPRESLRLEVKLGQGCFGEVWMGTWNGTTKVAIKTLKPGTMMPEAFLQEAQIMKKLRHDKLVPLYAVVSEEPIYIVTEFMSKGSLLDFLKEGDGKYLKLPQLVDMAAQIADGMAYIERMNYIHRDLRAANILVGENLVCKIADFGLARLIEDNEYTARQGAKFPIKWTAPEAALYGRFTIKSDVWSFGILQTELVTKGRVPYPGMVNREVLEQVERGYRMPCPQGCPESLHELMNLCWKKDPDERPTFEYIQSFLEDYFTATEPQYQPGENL
In data set [2] the target is Serine/threonine-protein kinase Chk2 (Homo sapiens, UniProt O96017). Nature of the data set: Inhibition of human CHK2 in presence of ATP relative to control. To be noted: concentration not given here.
Serine/threonine-protein kinase Chk2, sequence (O96017 whole entry): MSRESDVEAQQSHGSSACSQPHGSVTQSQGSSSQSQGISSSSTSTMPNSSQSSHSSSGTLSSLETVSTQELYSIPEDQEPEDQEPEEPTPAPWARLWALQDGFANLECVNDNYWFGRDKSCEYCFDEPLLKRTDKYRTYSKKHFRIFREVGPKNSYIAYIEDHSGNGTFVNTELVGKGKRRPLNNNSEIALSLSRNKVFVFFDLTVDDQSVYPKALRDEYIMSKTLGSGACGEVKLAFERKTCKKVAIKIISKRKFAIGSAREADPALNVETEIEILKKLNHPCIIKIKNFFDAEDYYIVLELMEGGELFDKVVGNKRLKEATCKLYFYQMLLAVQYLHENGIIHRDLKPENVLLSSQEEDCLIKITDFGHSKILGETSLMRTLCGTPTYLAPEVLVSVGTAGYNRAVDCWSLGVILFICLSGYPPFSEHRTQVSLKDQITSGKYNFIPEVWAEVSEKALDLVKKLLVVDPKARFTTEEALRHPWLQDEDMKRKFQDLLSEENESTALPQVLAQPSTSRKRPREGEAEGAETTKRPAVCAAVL
The next data set relates to HCC38. Nature of the data set: Antiproliferative activity against human HCC38 cells assessed as inhibition of cell proliferation incubated for 3 days by CellTiter-Glo Luminescent Cell Viability Assay. As to conditions: HCC38, 72 h. The format is functional, cell-based. Summed up: (§2)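 Cancer cell lines seeded in 384-well plates on day 1; compound added on day 2 and left for 3 days. On day 5 all medium was aspirated, and viable cells were quantified by CellTiter-Glo luminescence, which measures cellular ATP. Dose-dependent effects on proliferation were determined.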

Data set [3] concerns the target Ribosomal protein S6 kinase alpha-2 (Homo sapiens, UniProt Q15349). Briefly: Inhibition of human RSK3 in presence of ATP relative to control. As to conditions: concentration not given here.
In a further data set the test system is SW948. Briefly: Antiproliferative activity against human SW948 cells assessed as inhibition of cell proliferation incubated for 3 days by CellTiter-Glo Luminescent Cell Viability Assay. To be noted: SW948, 72 h. Type of data set: functional, cell-based. Summed up:
as §1

Data set [4] has as its target T2, cGMP-dependent protein kinase 1 (Homo sapiens, UniProt Q13976).
T2 sequence (Q13976 whole entry): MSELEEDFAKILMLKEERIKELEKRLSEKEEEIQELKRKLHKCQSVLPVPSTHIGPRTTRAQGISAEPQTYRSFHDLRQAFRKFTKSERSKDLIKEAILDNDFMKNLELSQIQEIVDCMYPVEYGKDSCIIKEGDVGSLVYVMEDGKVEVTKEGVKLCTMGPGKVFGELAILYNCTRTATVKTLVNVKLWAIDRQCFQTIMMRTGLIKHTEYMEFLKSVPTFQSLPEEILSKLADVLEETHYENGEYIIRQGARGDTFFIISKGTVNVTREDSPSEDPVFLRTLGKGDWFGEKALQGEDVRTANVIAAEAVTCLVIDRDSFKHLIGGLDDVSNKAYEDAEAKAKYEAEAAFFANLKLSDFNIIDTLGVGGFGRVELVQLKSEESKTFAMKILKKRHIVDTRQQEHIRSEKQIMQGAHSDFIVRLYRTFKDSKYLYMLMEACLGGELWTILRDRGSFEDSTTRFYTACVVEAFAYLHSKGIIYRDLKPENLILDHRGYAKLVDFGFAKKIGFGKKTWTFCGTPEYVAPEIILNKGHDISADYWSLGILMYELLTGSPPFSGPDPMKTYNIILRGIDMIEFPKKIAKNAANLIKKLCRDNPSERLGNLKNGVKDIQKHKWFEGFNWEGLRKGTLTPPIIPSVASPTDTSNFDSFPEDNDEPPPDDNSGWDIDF
Nature of the data set: Inhibition of human PRKG1 in presence of ATP by cellular assay.

Data set [5] can be described thus: Drug concentration in nude mouse plasma xenografted with human HCT-116 cells at 0.36 mg/kg administered via pump for 9 days by LC-MS/MS analysis. Type of data set: ADME, organism-based. To be noted: time 9 day. On the technique in general: Xenograft models place foreign cells or tissue in a host animal.
Data set [6] has as its target T1, Tyrosine-protein kinase Yes. Briefly: Inhibition of human YES1 in presence of ATP.
The next data set has as its system Calu-1. Briefly: Antiproliferative activity against human Calu-1 cells assessed as inhibition of cell proliferation incubated for 3 days by CellTiter-Glo Luminescent Cell Viability Assay. To be noted: Calu-1, 72 h. Type of data set: functional, cell-based. In outline:
as §2

Data set [7] has as its target Protein kinase C beta type (Homo sapiens, UniProt P05771). Briefly: Inhibition of human PKCbeta-II in presence of ATP by cellular assay.
For data set [8], the system named is DLD-1. Briefly: Antitumor activity against PAK4 -/+ human DLD-1 cells xenografted in nude mouse assessed as tumor growth inhibition at 20 mg/kg, po administered once daily for 9 to 18 days relative to control. The format is functional. To be noted: time 9-18 day, read-out: TGI. In outline: (§3)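 Tumor cells were implanted s.c. into the right flank of female nu/nu nude mice aged 6–8 weeks. Animals were randomized into treatment groups once tumors were established (example: day 8 postimplant, about 170 mm3, animals >22 g). Compound in 0.5% methylcellulose was given by oral gavage. Tumors were measured with calipers two to three times per week.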

Data set [9] deals with AMP-activated protein kinase (AMPK) alpha-1/beta-1/gamma-1 (Homo sapiens) (UniProt P54619+Q9Y478+Q13131). Nature of the data set: Inhibition of human AMPK alpha1/beta1/gamma1 in presence of ATP relative to control. The format is protein-complex assay. To be noted: concentration not given here.
AMP-activated protein kinase (AMPK) alpha-1/beta-1/gamma-1 (Homo sapiens), sequence (P54619 whole entry): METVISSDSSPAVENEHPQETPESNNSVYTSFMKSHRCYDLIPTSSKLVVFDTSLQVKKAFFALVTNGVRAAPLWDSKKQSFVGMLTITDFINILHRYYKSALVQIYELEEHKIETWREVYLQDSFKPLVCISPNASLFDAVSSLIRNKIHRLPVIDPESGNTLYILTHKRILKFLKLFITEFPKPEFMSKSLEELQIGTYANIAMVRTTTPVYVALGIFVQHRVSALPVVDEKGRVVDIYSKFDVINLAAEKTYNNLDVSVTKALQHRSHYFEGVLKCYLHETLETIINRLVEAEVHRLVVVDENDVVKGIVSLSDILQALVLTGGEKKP
AMP-activated protein kinase (AMPK) alpha-1/beta-1/gamma-1 (Homo sapiens), sequence (Q13131 whole entry partner): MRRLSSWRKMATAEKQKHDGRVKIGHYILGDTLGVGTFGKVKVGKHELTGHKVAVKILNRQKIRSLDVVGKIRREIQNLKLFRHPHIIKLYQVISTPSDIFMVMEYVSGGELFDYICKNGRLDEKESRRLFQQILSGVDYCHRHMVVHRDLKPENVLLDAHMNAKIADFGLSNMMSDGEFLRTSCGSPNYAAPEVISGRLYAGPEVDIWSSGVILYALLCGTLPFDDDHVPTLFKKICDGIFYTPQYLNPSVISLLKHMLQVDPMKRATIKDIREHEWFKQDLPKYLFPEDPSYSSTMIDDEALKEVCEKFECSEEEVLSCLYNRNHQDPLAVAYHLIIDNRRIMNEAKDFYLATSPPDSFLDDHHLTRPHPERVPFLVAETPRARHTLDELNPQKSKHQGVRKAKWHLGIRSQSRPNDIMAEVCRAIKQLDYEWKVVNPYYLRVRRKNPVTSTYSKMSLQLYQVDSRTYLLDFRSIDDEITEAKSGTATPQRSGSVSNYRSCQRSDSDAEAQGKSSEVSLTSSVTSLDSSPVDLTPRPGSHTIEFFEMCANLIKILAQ
AMP-activated protein kinase (AMPK) alpha-1/beta-1/gamma-1 (Homo sapiens), sequence (Q9Y478 2-270 partner limits assumed): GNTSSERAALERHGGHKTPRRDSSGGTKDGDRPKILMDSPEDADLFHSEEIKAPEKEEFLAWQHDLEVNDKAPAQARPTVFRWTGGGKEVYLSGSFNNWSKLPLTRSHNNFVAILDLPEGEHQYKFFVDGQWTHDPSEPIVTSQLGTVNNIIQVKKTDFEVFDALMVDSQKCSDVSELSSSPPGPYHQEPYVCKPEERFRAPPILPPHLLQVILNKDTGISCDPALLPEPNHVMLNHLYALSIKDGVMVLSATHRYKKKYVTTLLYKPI
A further data set has as its system COLO 205. Briefly: Inhibition of anchorage independent cell growth in human COLO 205 cells incubated for 6 days by Alamar blue reagent based fluorescence plate reader analysis. The format is functional. As to conditions: COLO 205, 144 h. Summed up: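 Soft-agar colony formation: bottom layer 0.5% agar (2× DMEM with 1% agarose, 1:1), top layer 0.35% agar holding 4,000 cells; layers set 20–30 min at room temperature, then 1× DMEM containing compound added on top. Incubated 6 days; Alamar blue added and fluorescence read at 540 nm.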
In general terms: Alamar Blue is a resazurin reagent that responds to reducing activity.

The target of data set [10] is Tyrosine-protein kinase Fyn (Homo sapiens, UniProt P06241). Briefly: Inhibition of human FYN in presence of ATP by cellular assay.
Tyrosine-protein kinase Fyn, sequence (P06241 whole entry): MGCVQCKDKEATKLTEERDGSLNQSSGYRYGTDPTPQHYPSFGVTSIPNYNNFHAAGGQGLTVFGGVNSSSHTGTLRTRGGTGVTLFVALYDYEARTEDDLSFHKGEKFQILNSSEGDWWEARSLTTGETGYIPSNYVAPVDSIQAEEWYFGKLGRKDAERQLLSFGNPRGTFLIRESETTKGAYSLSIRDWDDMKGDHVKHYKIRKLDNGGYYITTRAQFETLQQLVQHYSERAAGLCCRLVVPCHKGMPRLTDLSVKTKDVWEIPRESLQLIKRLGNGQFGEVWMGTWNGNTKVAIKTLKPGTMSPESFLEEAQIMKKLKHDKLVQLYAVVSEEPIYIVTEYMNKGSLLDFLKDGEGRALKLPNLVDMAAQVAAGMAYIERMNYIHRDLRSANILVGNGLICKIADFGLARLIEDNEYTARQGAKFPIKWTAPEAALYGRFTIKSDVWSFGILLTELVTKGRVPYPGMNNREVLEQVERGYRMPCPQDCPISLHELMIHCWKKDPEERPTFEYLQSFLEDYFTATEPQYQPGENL
The subject of another data set is HCC1395. Briefly: Antiproliferative activity against human HCC1395 cells assessed as inhibition of cell proliferation incubated for 3 days by CellTiter-Glo Luminescent Cell Viability Assay. As to conditions: HCC1395, 72 h. Type of data set: functional, cell-based. In outline:
as §2

Data set [11] deals with Ribosomal protein S6 kinase alpha-1 (Homo sapiens, UniProt Q15418). Briefly: Inhibition of human RSK1 in presence of ATP relative to control. As to conditions: concentration not given here.
Ribosomal protein S6 kinase alpha-1, sequence (Q15418 whole entry): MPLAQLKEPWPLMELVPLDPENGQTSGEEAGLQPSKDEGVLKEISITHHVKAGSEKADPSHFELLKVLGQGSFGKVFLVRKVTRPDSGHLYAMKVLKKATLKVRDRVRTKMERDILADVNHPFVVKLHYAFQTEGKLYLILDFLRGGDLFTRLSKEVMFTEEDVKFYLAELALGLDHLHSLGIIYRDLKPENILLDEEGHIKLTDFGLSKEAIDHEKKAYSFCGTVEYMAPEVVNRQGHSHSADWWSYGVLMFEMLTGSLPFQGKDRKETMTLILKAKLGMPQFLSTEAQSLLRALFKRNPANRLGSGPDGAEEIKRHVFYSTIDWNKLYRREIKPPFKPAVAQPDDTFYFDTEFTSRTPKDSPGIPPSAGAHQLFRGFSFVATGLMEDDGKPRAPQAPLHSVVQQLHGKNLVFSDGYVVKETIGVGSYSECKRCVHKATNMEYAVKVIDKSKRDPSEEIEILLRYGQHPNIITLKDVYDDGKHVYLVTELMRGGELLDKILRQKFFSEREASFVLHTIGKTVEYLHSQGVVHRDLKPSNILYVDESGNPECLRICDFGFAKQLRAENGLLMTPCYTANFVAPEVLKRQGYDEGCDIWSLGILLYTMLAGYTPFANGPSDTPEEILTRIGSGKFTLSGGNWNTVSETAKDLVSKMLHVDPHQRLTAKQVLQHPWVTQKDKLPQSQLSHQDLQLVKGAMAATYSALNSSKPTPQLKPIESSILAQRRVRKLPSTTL
Another data set concerns MDA-MB-231. Nature of the data set: Antitumor activity against human MDA-MB-231 cells xenografted in nude mouse assessed as tumor growth inhibition at 20 mg/kg, po administered once daily for 9 to 18 days relative to control. The format is functional. As to conditions: time 9-18 day, read-out: TGI.
Data set [12] concerns DLD-1. Nature of the data set: Antitumor activity against PAK4 -/+ human DLD-1 cells xenografted in nude mouse assessed as tumor growth inhibition at 10 mg/kg, po administered once daily for 9 to 18 days relative to control. As to conditions: time 9-18 day, read-out: TGI. The format is functional. Summed up: as §3
The subject of a further data set is NCI-H520. Nature of the data set: Inhibition of anchorage independent cell growth in human NCI-H520 cells incubated for 6 days by Alamar blue reagent based fluorescence plate reader analysis. Type of data set: functional. To be noted: NCI-H520, 144 h.
The subject of a further data set is HCT-116. Briefly: Downregulation of camptothecin-induced p53 level in human HCT-116 cells at 1 uM preincubated with compound for 15 mins followed by camptothecin stimulation and measured after 20 hrs by Western blot analysis. The format is functional, cell-based. To be noted: time 20.25 hrs.
Data set [13] concerns the target Protein kinase C gamma type (Homo sapiens, UniProt P05129). Nature of the data set: Inhibition of human PKCgamma assessed as inhibition constant in presence of ATP.
A further data set deals with LS-123. Nature of the data set: Antiproliferative activity against human LS-123 cells assessed as inhibition of cell proliferation incubated for 3 days by CellTiter-Glo Luminescent Cell Viability Assay. The format is functional, cell-based. To be noted: LS-123, 72 h. Summed up:
as §2

Another data set relates to HuP-T3. Briefly: Antiproliferative activity against human HuP-T3 cells assessed as inhibition of cell proliferation incubated for 3 days by CellTiter-Glo Luminescent Cell Viability Assay. Type of data set: functional, cell-based. As to conditions: HuP-T3, 72 h. Summed up:
as §2

Activity calls are given as the source filed them. The calls are words filed in the database; no cut-off is given here.

Ribosomal protein S6 kinase alpha-2, sequence (Q15349 whole entry): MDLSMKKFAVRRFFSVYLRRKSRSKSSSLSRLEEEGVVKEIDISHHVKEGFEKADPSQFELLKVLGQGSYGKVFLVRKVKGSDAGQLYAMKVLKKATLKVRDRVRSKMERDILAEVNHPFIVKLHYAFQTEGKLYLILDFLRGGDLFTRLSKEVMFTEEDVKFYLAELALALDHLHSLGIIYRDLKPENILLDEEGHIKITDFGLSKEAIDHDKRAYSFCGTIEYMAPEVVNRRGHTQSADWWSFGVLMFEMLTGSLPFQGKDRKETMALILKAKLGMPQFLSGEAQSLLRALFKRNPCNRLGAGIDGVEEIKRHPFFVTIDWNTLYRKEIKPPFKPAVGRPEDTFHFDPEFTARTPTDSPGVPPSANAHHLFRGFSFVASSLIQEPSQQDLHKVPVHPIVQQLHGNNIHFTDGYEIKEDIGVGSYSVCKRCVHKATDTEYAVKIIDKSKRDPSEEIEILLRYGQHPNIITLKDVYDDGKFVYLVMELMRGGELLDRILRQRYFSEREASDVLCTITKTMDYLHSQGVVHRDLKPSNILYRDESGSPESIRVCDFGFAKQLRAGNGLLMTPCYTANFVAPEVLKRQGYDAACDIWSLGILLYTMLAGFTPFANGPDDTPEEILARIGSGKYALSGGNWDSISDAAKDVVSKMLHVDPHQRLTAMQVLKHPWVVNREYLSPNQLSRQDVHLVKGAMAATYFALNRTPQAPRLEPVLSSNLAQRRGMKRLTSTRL

Regarding `Cc1nc(Nc2n[nH]c3c2CN(C(=O)N[C@H](CN(C)C)c2ccccc2)C3(C)C)c2sccc2n1` [PF-03758309], the IC50 (usually the concentration that inhibits the measured activity by half) with T84 was 89 nM; in data set [1], 612 nM; in the data set with HCC38 it was 0.52 nM; in the data set on SW948, 4.3 nM; in data set [4] it was 3370 nM; in data set [6], 47 nM. In addition, the IC50 in the data set on Calu-1 came to 167 nM; in [7] it was 1390 nM; in the data set with COLO 205, 140 nM; in [10], 1090 nM; with HCC1395, 1.6 nM; in the data set with NCI-H520 it was 1.13 nM. Also, the IC50 is 10000 nM with LS-123 and 280 nM in the data set on HuP-T3. Further, the inhibition – broadly, the change of the read-out against control, counted positive when it falls – amounted to 103% in data set [2], 98% in data set [3], 101% in [9] and 101% in data set [11]. This compound also yielded a concentration at 216 h in data set [5] of 1.7 ng/mL. The inhibition in vivo at 20 mg/kg in the data set on DLD-1 [8] came to 0%; with MDA-MB-231, 89%. In addition, the inhibition in vivo at 10 mg/kg in the data set on DLD-1 [12] was determined as 0%. Besides, in the data set on HCT-116, the result was Active. For the same compound, in [13], the Ki (in general, a measure of affinity in units of concentration, obtained from inhibition or displacement) was found to be 43 nM.
